Screening data: PubChem, Johns Hopkins Ion Channel Center
Most compounds without a hit are left out; they make up all but 3.7% or so of the library.
KCNK3 inh: human KCNK3 channel inhibitors, primary screen, CHO cells, FluxOR thallium flux, B-score | FluxOR fluorescence; stronger effect = lower value | Potassium channel subfamily K member 3 (Homo sapiens), O14649 | B-score at 10 µM | 340,000 tested, 0.84% active;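 active = B-score under library mean minus 4 SD, starting fluorescence ratio at most library mean plus 5 SD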;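 also: more negative B-score means stronger inhibition of thallium flux through KCNK3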
KCNQ1 pot: potentiators or activators of KCNQ1 channel, primary screen, cell-based, thallium flux, high-throughput; B-score at 10 µM; CHO-K1 KCNQ1, thallium flux FluxOR fluorescence; stronger effect = higher value; 310,000 tested, 0.35% active; Potassium voltage-gated channel subfamily KQT member 1 (Homo sapiens), P51787;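 active = fluorescence ratio B-score, a plate-corrected score, at least three library SD, with initial intensity B-score within 5 SD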
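Test system: CHO-K1 cells stably expressing KCNQ1 / Medium: assay buffer / Also added: depolarizing K+/Tl+ stimulus, K2SO4 and Tl2SO4 each 12.5 mM in 5x stock / Incubation: 90 min dye loading and 20 min compound exposure, both at room temperature / Signal: thallium influx via FluxOR fluorescence, kinetic imaging / Evaluation: B score of baseline-normalized fluorescence ratio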
KCNK9 block: KCNK9 potassium channel inhibitors, primary screen, HEK293 cells, thallium flux; Potassium channel subfamily K member 9 (Homo sapiens), Q9NPC2; AID 488922, 2010; FluxOR thallium flux fluorescence; stronger effect = lower value; B-score at 10 µM; 310,000 tested, 1.2% active;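 active = ratio B-score over 3 SD below the library mean, with starting fluorescence within 5 SD of its mean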;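 also: negative B-score means less thallium flux so channel inhibition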
hERG protect: hERG rescue from dofetilide block, primary screen, cell-based, CHO-hERG, FluxOR thallium flux, dofetilide IC70 | activation (rescue from dofetilide block), less the hit threshold, % at 10 µM | Voltage-gated inwardly rectifying potassium channel KCNH2 (Homo sapiens), Q12809 | 310,000 tested, 0.51% active | dofetilide IC70 present | AID 1511, 2009;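 active = activation above the mean of controls blocked by dofetilide plus 5 SD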;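 also: thallium influx through hERG after potassium depolarization seen as dye fluorescence rise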
KCNQ1 block: inhibitors of human KCNQ1 channel, primary screen, cell-based, thallium flux, high-throughput. Potassium voltage-gated channel subfamily KQT member 1 (Homo sapiens), P51787. CHO-K1 KCNQ1, FluxOR thallium flux fluorescence; stronger effect = higher value. B-score at 10 µM. 310,000 tested, 1.3% active. AID 2642, 2010;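 active = compounds whose thallium flux B-score, printed positive for inhibition, exceeds three library SD while starting fluorescence stays within three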;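 also: channel opened by potassium depolarization with thallium stimulus after 20 min compound exposure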
Kir21 inh: inhibitors of mouse Kir2.1 inward-rectifier potassium channel | Inward rectifier potassium channel 2 (Mus musculus), P35561 | B-score at 10 µM | HEK293-Kir2.1, FluxOR thallium flux fluorescence; stronger effect = lower value | 310,000 tested, 0.85% active;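 active = fluorescence ratio B-score at or below minus 3 SD of library scores, with starting-brightness B-score within 2 SD, cut at about -4.2 in these data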;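 also: channel flux triggered by added potassium and thallium sulfate stimulus; B-score of peak minus minimum fluorescence over baseline after thallium stimulus; more negative B-score means stronger Kir2.1 block with less thallium influx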
KCNK9 inh conf: KCNK9 potassium channel inhibitors, confirmation, HEK293 cells, thallium flux, duplicate; shares compounds with KCNK9 block; AID 492992, 2010; FluxOR thallium flux fluorescence; 4,900 tested, 43% active; inhibition, % at 10 µM;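 active = thallium signal inhibited by more than 5 SD of the compound-free buffer control wells, on both duplicate plates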;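 also: 0% = assay buffer control wells without compound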
Kir2-1 spec: mouse Kir2.1 channel inhibition, confirmation, selectivity assay for KCNK9 modulator project, cell-based, HEK293, thallium flux. shares compounds with KCNK9 block. Kir2.1 cells, FluxOR thallium flux fluorescence. inhibition, % at 10 µM. 4,900 tested, 4% active;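 active = thallium signal drop more than 5 SD beyond the mean of the no-compound control wells, seen in both duplicate plates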;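 also: signal is fluorescence rise after thallium addition divided by baseline fluorescence; plate controls were assay buffer only for no effect and full block by chlorpromazine control for full effect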
HEK293 Tl ctr: thallium flux in non-induced HEK293 cells, confirmation, counter-screen for KCNK9 inhibitor project, cell-based, second counter screen, non-induced KCNK9-HEK293; shares compounds with KCNK9 block; FluxOR thallium flux; inhibition, % at 10 µM; 4,900 tested, 40% active; AID 492997, 2010;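 active = thallium signal drop beyond 5 SD of the untreated control mean, on both duplicate plates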;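 also: plate controls were buffer only IC0 wells for no effect and SID17386958 at its maximal inhibitory level for full effect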
An asterisk follows results filed as active; i = inactive; · = not tested or not shown.

SMILES | KCNK3 inh | KCNQ1 pot | KCNK9 block | hERG protect | KCNQ1 block | Kir21 inh | KCNK9 inh conf | Kir2-1 spec | HEK293 Tl ctr
Cc1ccc(/C=C/C(=O)N2CCC(Cc3ccccc3)CC2)cc1 | i | i | i | -14 | i | -1.6 | i | i | 26%*
Cc1ccc(CNC(=O)CN(C(=O)N2CCN(C)CC2)S(=O)(=O)c2ccc(C)cc2)cc1 | i | i | i | -13 | i | 0.23 | · | · | ·
Cc1ccc(C(=O)NCCc2cccc(Cl)c2)cc1[N+](=O)[O-] | i | i | i | -10 | i | -1.9 | i | i | i
O=C(c1cc(COc2ccc(F)cc2F)on1)N1CCSCC1 | i | i | i | -14 | i | 0.42 | · | · | ·
CCOC(=O)c1c(NS(=O)(=O)c2ccc(Br)cc2)sc2c1CCC2 | i | 56* | i | 62* | i | 0.18 | i | i | i
CC(C)(C)c1nnc(NC(=O)c2cccnc2)s1 | i | i | i | -17 | i | -0.9 | · | · | ·
CC(NC(=O)CSc1nc2ccc(N)cc2s1)c1ccccc1 (stereo unspecified) | i | i | i | -22 | i | -0.83 | · | · | ·
Cc1cc(O)c(/C=N/OCc2ccc(Cl)cc2Cl)c(=O)o1 | i | i | i | -1 | i | 0.51 | · | · | ·
COc1ccc(C2OC34CCCCC3C(C#N)(C#N)C2(C#N)C(=N)O4)cc1 (stereo unspecified) | i | i | i | -16 | i | -1.7 | · | · | ·
CC(=O)Nc1nc(=S)ss1 | i | i | i | -8 | i | -0.1 | · | · | ·
CC(C)(C)c1ccc(OCCCC(=O)Nc2cccc(S(=O)(=O)N3CCOCC3)c2)cc1 | i | · | · | · | · | · | · | · | ·
COc1ccc(-n2nc(C(=O)NCC(=O)Nc3ccc(F)cc3)c3ccccc3c2=O)cc1 | i | i | i | -6 | i | 0.05 | · | · | ·
CC(C)(C)c1ccc(OCC(=O)NNC(=S)NC(=O)c2ccco2)c(Br)c1 | i | 56* | i | -13 | i | 1.4 | i | i | i
C#CCSc1nc(-c2ccccc2)cc(C(F)(F)F)c1C#N | i | i | -14* | -9 | i | 0.34 | 37%* | i | 26%*
CN(CCO)c1ncnc2c1sc1nc(N3CCOCC3)c3c(c12)CCC3 | i | i | i | -4 | i | 0.46 | · | · | ·
CC(C)Cn1cnc2c(c(-c3ccccc3)c(-c3ccccc3)n2Cc2ccco2)c1=N | i | i | -9.9* | -20 | 9* | -9.7* | 68%* | 56%* | 28%*
COc1ccc(-n2ccnc(SCC(=O)NCc3ccccc3Cl)c2=O)cc1 | i | i | i | -10 | i | -0.11 | · | · | ·
Fc1ccccc1C1c2cccn2CCN1C(=S)Nc1cccc(Br)c1 (stereo unspecified) | i | i | -11* | -8 | i | -1.2 | 36%* | i | 48%*
COC(=O)c1cc(=O)n(Cc2cccs2)c(=Nc2ccc(F)cc2)s1 | i | i | i | -7 | i | 0.68 | · | · | ·
